From ChEMBL document CHEMBL3758165, “In vitro interactions between anidulafungin and nonsteroidal anti-inflammatory drugs on biofilms of Candida spp” (2016)

Legend:
Type in all cases: functional
[1] = tested on: Candida albicans; experiment: Antibiofilm activity against Candida albicans ATCC 24433 at 1 mM after 24 hrs by XTT reduction assay relative to control; set-up: scale not given: the % may be the effect or the level left
In short: (§1)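 Biofilms grown on sterilized PVC disks: 1·10^6 cfu/ml Candida cells adhered for 1.5 h at 37 °C with shaking, washed with PBS, then matured 48 h at 37 °C in RPMI 1640 (MOPS, pH 7). Preformed biofilms were washed and exposed to drug, alone or in two-dimensional checkerboard combination, in RPMI 1640 for 24 h at 37 °C on a rocker.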

[2] = tested on: Meyerozyma guilliermondii; experiment: Antibiofilm activity against Candida guilliermondii a410 at 0.2 mM after 24 hrs by XTT reduction assay relative to control; set-up: scale not given: the % may be the effect or the level left; in short: as §1
[3] = tested on: Meyerozyma guilliermondii; experiment: Antibiofilm activity against Candida guilliermondii a83 assessed as fractional inhibitory concentration by two dimensional checkerboard dilution method in presence of ibuprofen
In short: (§2)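 Biofilms were grown on PVC disks from 2 ml of a 1·10^6 cfu/ml cell suspension. Adhesion ran 1.5 h at 37 °C with shaking at 100 rpm. Disks were PBS-washed, then matured 48 h at 37 °C in RPMI 1640 (MOPS, pH 7). Biofilms were washed again and given 24 h at 37 °C of anidulafungin/NSAID checkerboard combinations (NSAID final 0.1 µM–100 mM). Read-out was XTT-menadione (2 h, 37 °C, 490 nm). SMIC was defined as 50% reduction versus drug-free control, from which FICI was calculated. Triplicates were run on different days.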

[4] = tested on: Candida albicans; experiment: Antibiofilm activity against Candida albicans ATCC 90028 by two dimensional checkerboard dilution method in presence of aspirin
In short: (§3)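 Preformed 48 h disk biofilms (RPMI 1640, MOPS pH 7, 37 °C), PBS-washed, exposed 24 h at 37 °C on rocker to two-dimensional checkerboard of anidulafungin plus NSAID in RPMI; NSAID final 0.1 µM to 100 mM. XTT reduction at 490 nm; SMIC = combination giving 50% metabolic reduction versus drug-free control; FIC index calculated; triplicate on different days.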

[5] = tested on: Candida albicans; experiment: Antibiofilm activity against Candida albicans ATCC 90028 assessed as fractional inhibitory concentration by two dimensional checkerboard dilution method in presence of aspirin; in short: as §3
[6] = tested on: Nakaseomyces glabratus; experiment: Antibiofilm activity against Candida glabrata ATCC 15126 assessed as fractional inhibitory concentration by two dimensional checkerboard dilution method in presence of aspirin; in short: as §3
[7] = tested on: Meyerozyma guilliermondii; experiment: Antibiofilm activity against Candida guilliermondii a410 after 48 hrs by XTT reduction assay relative to control; set-up: scale not given: the % may be the effect or the level left
In short: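 Biofilms grown on autoclaved PVC disks: 1·10^6 cfu ml-1 cells, adhesion 1.5 h at 37 °C shaking 100 rpm, PBS wash, then 48 h at 37 °C in RPMI 1640 (MOPS, pH 7). Metabolic activity read by XTT–menadione reduction, 2 h at 37 °C, supernatant formazan at 490 nm, relative to drug-free control; triplicate on different days.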

[8] = tested on: Candida albicans; experiment: Antibiofilm activity against Candida albicans ATCC 10231 assessed as fractional inhibitory concentration by two dimensional checkerboard dilution method in presence of aspirin; in short: as §3
[9] = tested on: Meyerozyma guilliermondii; experiment: Antibiofilm activity against Candida guilliermondii a83 assessed as fractional inhibitory concentration by two dimensional checkerboard dilution method in presence of diclofenac; in short: as §2
[10] = tested on: Candida albicans; experiment: Antibiofilm activity against Candida albicans 17a18 assessed as fractional inhibitory concentration by two dimensional checkerboard dilution method in presence of ibuprofen; in short: as §3
[11] = tested on: Candida albicans; experiment: Antibiofilm activity against Candida albicans 17a18 by two dimensional checkerboard dilution method in presence of diclofenac; in short: as §3
[12] = tested on: Nakaseomyces glabratus; experiment: Antibiofilm activity against Candida glabrata 18a10 by two dimensional checkerboard dilution method in presence of ibuprofen; in short: as §3
[13] = tested on: Candida albicans; experiment: Antibiofilm activity against Candida albicans ATCC 10231 assessed as fractional inhibitory concentration by two dimensional checkerboard dilution method in presence of diclofenac; in short: as §3
[14] = tested on: Meyerozyma guilliermondii; experiment: Antibiofilm activity against Candida guilliermondii a410 assessed as fractional inhibitory concentration by two dimensional checkerboard dilution method in presence of diclofenac; in short: as §2
[15] = tested on: Candida albicans; experiment: Antibiofilm activity against Candida albicans ATCC 90028 assessed as fractional inhibitory concentration by two dimensional checkerboard dilution method in presence of diclofenac; in short: as §3
[16] = tested on: Nakaseomyces glabratus; experiment: Antibiofilm activity against Candida glabrata ATCC 15126 assessed as fractional inhibitory concentration by two dimensional checkerboard dilution method in presence of diclofenac; in short: as §3

Compound: CC(=O)Oc1ccccc1C(=O)O [ASPIRIN]
- Activity [1]: 48.75%

Compound: CC(C)Cc1ccc(C(C)C(=O)O)cc1 (stereo unspecified) [IBUPROFEN]
- Activity [2]: 53.24%

Compound: CCCCCOc1ccc(-c2ccc(-c3ccc(C(=O)N[C@@H]4C[C@@H](O)[C@@H](O)NC(=O)[C@@H]5[C@@H](O)[C@@H](C)CN5C(=O)[C@H]([C@@H](C)O)NC(=O)[C@H]([C@H](O)[C@@H](O)c5ccc(O)cc5)NC(=O)[C@@H]5C[C@@H](O)CN5C(=O)[C@H]([C@H](C)O)NC4=O)cc3)cc2)cc1
- Ratio [3]: 0.05
- MIC [4]: 0.1 µg/mL
- Ratio [5]: 0.05
- Ratio [6]: 0.05
- Activity [7]: 45.62%
- Ratio [8]: 0.05
- Ratio [9]: 0.1
- Ratio [10]: 0.2
- MIC [11]: 0.1 µg/mL
- MIC [12]: 0.1 µg/mL
- Ratio [13]: 0.05
- Ratio [14]: 0.05
- Ratio [15]: 0.05
- Ratio [16]: 0.1
